# Screening data (PubChem)
# CXCR6 inh: CXCR6 receptor inhibitors, primary screen, cell-based, beta-arrestin, luminescence, CHO-K1 PathHunter, 1536-well. actives 0.36% (n = 360,000). inhibition, % at 20 µM; in the data active = inhibition above about 34%, passing the limit was not always enough;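 also: antagonist mode with CXCL16 agonist at 10 nM final; 0% = 10 nM CXCL16 with DMSO and 100% = unstimulated wells without agonist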
# Target sequence (O00574 whole entry, looked up): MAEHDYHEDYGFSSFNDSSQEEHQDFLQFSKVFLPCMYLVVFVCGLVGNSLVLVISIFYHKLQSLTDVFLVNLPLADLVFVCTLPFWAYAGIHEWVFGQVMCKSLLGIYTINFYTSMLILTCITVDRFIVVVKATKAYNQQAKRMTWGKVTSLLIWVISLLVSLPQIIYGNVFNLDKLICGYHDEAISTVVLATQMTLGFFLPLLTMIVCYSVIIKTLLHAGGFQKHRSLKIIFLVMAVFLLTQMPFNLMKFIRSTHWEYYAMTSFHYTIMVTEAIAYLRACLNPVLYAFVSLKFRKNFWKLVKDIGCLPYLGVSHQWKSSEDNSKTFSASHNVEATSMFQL
# APJ ag: agonists of human apelin receptor APJ, primary screen, CHO-K1 cells, PathHunter beta-arrestin, luminescence; 0% DMSO wells, 100% apelin; actives 0.11% (n = 330,000); activation, % at 20 µM; P35414;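 active = activation more than six SD over the plate average, tested at 20 µM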;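 also: 0% = DMSO alone and 100% = apelin-13 at 10 nM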
#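 Material: CHO-K1 APJ beta-arrestin complementation cell line; Input: cell density 1000 per well; Incubation: compound stimulation 90 min at 25 °C, detection 60 min; Signal: luminescence from split beta-galactosidase complementation, Galacton Star/Emerald II substrate; Controls: DMSO-only wells as negative, 10 nM Apelin-13 as positive control.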
# APJ antagonist: antagonists of human apelin receptor APJ, primary screen, CHO-K1 cells, beta-arrestin complementation, luminescence. P35414. actives 0.32% (n = 330,000). inhibition, % at 20 µM;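 active = inhibition above about 40% at 20 µM, limit read from the data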;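 also: cells challenged with 10 nM apelin-13 agonist together with compound; plate controls were apelin-13 plus DMSO wells for no effect and DMSO wells lacking apelin-13 for full effect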
# CCR6 antagonist: CCR6 receptor antagonists, primary screen, cell-based, CHO-K1, luminescence, beta-arrestin, uHTS | CHO-K1 CCR6 PathHunter beta-arrestin, CCL20-stimulated | actives 0.49% (n = 340,000) | C-C chemokine receptor type 6 (Homo sapiens), P51684 | inhibition, % at 20 µM;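 active = compounds whose inhibition of the agonist-driven luminescence signal at 20 µM reaches about 50%, limit read from the data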;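 also: cells stimulated with CCL20 at 14 nM final; plate controls were DMSO with CCL20 for no effect and DMSO without agonist for full effect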
# EBI2 antag: EBI2 receptor antagonists, beta-arrestin recruitment, primary screen, cell-based, luminescence, 7a,25-OHC stimulation, uHTS | 7a,25-OHC stimulated | actives 0.81% (n = 360,000) | G-protein coupled receptor 183 (Homo sapiens), P32249 | inhibition, % at 5 µM; in the data active = inhibition above about 38%;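 also: enzyme fragment complementation signal reports receptor beta-arrestin coupling in cells; 0% = agonist plus DMSO wells and 100% = wells without agonist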
# Numbers without * were called inactive; nt = not tested or not shown. Rows were chosen to be rich in hits. Some 1.5% of all compounds tested hit in one or more screens of this group.
SMILES,CXCR6 inh,APJ ag,APJ antagonist,CCR6 antagonist,EBI2 antag
COc1cc(NS(=O)(=O)c2ccc(NC(=S)Nc3ccccc3)cc2)nc(OC)n1,-7.4,9.4,5.6,-1.8,-2.0
COc1ccc(NC(=O)c2cc(C3CCCCN3S(=O)(=O)c3ccc(F)cc3F)on2)c(C)c1 (stereo unspecified),3.7,nt,nt,nt,16.6
COc1ccc(NC(=O)CN2C(=O)/C(=C3\SC(=S)N(CCC(=O)O)C3=O)c3ccccc32)cc1,7.6,12.0,-142.2,55.2*,-0.9
CCc1ccc(NC(=O)C2CCN(S(=O)(=O)c3ccc4c(c3)N(C(C)=O)CCO4)CC2)cc1,2.5,-7.3,20.9,10.6,6.2
CC(NC(=O)c1ccc(NC(=O)CC2SC(N3CCCC3)=NC2=O)cc1)c1ccc(S(N)(=O)=O)cc1 (stereo unspecified),-5.6,-5.5,-1.7,6.7,-17.1
CC1=C(C(=O)N2CCCCCC2)CC(CC(=O)NCCN2CCOCC2)C(=O)N1CCC1=CCCCC1 (stereo unspecified),6.6,nt,nt,nt,-0.9
O=C(O)c1cccc(Nc2ccc3nonc3c2[N+](=O)[O-])c1,-3.6,1.8,1.7,-3.0,-7.0
Cc1ccc(S(=O)(=O)N2C[C@]3(O)C[C@@H]4C(=O)N(c5ccccc5)C(=O)[C@@H]4C[C@]3(OC(=O)NC3CCCC3)C2)cc1,3.7,nt,nt,nt,2.4
O=C(NCc1ccccc1)c1cc(C2CCCCN2C(=O)c2cccs2)on1 (stereo unspecified),8.0,nt,nt,nt,-10.9
O=C(COC(=O)c1ccccc1C(=O)c1ccc(Cl)c([N+](=O)[O-])c1)NC1CCCCCC1,10.5,5.2,36.2,16.4,53.0*
CSC(=S)N/N=C(\C)c1ccccc1,37.3,-7.9,46.8*,57.1*,-1.1
CC(=O)OC(C)C1C2=C(C(=O)CC1(C)O)C(=O)c1c(ccc(-c3ccc4c(c3O)C(=O)C3=C(C4=O)C(C(C)OC(C)=O)C(C)(O)CC3=O)c1O)C2=O (stereo unspecified),29.3,nt,nt,51.6*,-9.3
Cc1ccc(S(=O)(=O)CCC(=O)c2cccc([N+](=O)[O-])c2)cc1,18.1,-3.3,14.1,58.6*,-1.7
Cc1cc2c(cc1C)-n1nnnc1C(N(Cc1ccccc1)Cc1ccccc1)C(=O)N2 (stereo unspecified),nt,nt,nt,nt,1.4
C/C(=N\NC(=O)COc1ccccc1-c1ccccc1)c1cccnc1,-0.6,3.7,-8.4,6.5,2.4
Cc1ccc(NN2C(=O)C=C(c3ccc(Cl)cc3)C2=O)cc1,0.3,4.5,-11.9,12.1,46.2*
CCOc1cc(/C=N/Nc2cc(C)nc(-n3nc(C)cc3C)n2)ccc1O,110.1*,-15.5,106.2*,116.4*,97.5*
CCCN(CC(=O)Nc1ccccc1C)C(=O)C1CCN(S(=O)(=O)c2ccccc2C(F)(F)F)CC1,-2.9,-3.8,-7.2,14.2,5.2
C/C=C(/CCC1NCCc2c1[nH]c1ccccc21)[Si](C)(C)C (stereo unspecified),19.1,nt,nt,51.3*,2.8
Cc1csc(N/N=C/c2ccccn2)n1,22.8,-1.0,12.4,60.3*,0.0
O=C(c1cc(-c2ccco2)on1)N1CCN(C(c2ccccc2)c2ccccc2)CC1,16.6,-5.2,20.1,17.7,91.1*
Cc1cc(S(=O)(=O)N2CCCCC2)ccc1OCC(=O)N1CCOCC1,1.0,4.0,-6.1,3.1,-8.1
COc1ccc(CN2CN(c3ccc(Cl)cc3)C(=O)N(n3cnnc3)C2)cc1,44.3*,-5.0,24.3,-16.0,-3.9
COc1ccc(CCNC(=O)/C=C/c2ccc(C)cc2)cc1OC,-1.5,-4.2,7.4,-13.0,33.9
Cc1cccc(CS(=O)(=O)c2nnc([C@H](Cc3ccccc3)NC(=O)OC(C)(C)C)o2)c1,61.1*,-0.4,14.4,90.7*,20.0
SMILES,CXCR6 inh,APJ ag,APJ antagonist,CCR6 antagonist,EBI2 antag
CCN(CC)c1ccc(N=Nc2nn(C)c(C)c2[N+](=O)[O-])cc1,38.7,-7.0,54.6*,64.2*,20.2
CN1CCN(C2CN(Cc3cn(Cc4ccc(F)cc4)nn3)S(=O)(=O)C2)CC1 (stereo unspecified),-1.7,nt,nt,nt,-1.2
Cc1ccc(CN2C(=O)c3ccccc3C2c2nnnn2C(C)C)cc1 (stereo unspecified),2.4,nt,nt,nt,-11.5
Cc1cc(C(=O)CCl)c(C)n1-c1cccc(S(=O)(=O)N2CCOCC2)c1,nt,-1.6,-9.4,-3.7,nt
C#CCOCCOCCOCCNc1nc(N2CCN(C(=O)C([C@@H](C)O)n3cc([C@@H](N)CCCCN)nn3)CC2)nc(N2CCN(C(=O)[C@H](CCCN=C(N)N)n3cc(C(N)[C@@H](C)CC)nn3)CC2)n1 (stereo partly specified),-2.4,-2.1,-3.9,-10.6,-2.9
Cc1ccc2[nH]c(O)c(N=Nc3nc4ccccc4s3)c2c1,41.7*,-6.6,29.7,49.3,18.3
CCCN(CCC)CCNS(=O)(=O)c1ccc2c(c1)oc(=O)n2C,-3.7,-0.9,2.9,118.8*,-0.3
O=C1CN(C(=O)c2cccc([N+](=O)[O-])c2)CC(=O)N1,0.3,2.9,7.2,4.9,-10.7
CN(C)c1ccc(/C=N/N=C2/NC(=O)/C(=C/c3ccc([N+](=O)[O-])cc3)S2)cc1,37.6,-2.6,25.5,52.6*,-6.6
COc1ccc(OC)c(CN2C(=O)CSCC2(C)C(=O)NC(C)C)c1 (stereo unspecified),nt,nt,nt,nt,-9.3
O=[N+]([O-])c1cc(O)c2ncccc2c1,nt,3.4,-57.8,54.0*,nt
CCOC(=O)c1ccc(S(=O)(=O)N2CCN(CC(O)COc3ccc(C#N)cc3)CC2)cc1 (stereo unspecified),-5.8,0.4,-3.4,14.9,49.7*
COc1ccc(Cn2c(=O)[nH]c3cc(C(=O)N4CCN(Cc5ccccc5)CC4)ccc3c2=O)cc1,1.0,5.4,-5.6,-8.9,2.6
O=[N+]([O-])c1ccc(NNC(=S)Nc2ccc(F)cc2)cc1,25.4,-0.4,21.7,68.0*,3.4
Cc1nc2ccccn2c1-c1csc(Nc2cccc(O)c2)n1,-3.2,nt,nt,8.8,8.3
CCCCNC(=O)C(NC(=O)c1ccccc1)C(=O)c1ccccc1 (stereo unspecified),nt,nt,nt,nt,1.5
CC(=O)OC[C@]12CC[C@H]3[C@@](C)(CC[C@H]4C(C)(C)CCC[C@]34C)[C@@H]1CC(C1=CC(=O)OC1O)O2 (stereo partly specified),38.8,nt,nt,nt,86.5*
O=C(CCl)c1ccc2c(c1)CCN2C(=O)C1CCCCC1,31.2,-0.6,31.0,53.0*,-7.7
O=[N+]([O-])c1ccc(O)c(N=Cc2sc3ccccc3c2O)c1,20.0,nt,nt,53.5*,35.2
CCN1CCN(CC(O)COc2ccc3c(c2)CCC3)CC1 (stereo unspecified),-0.8,-2.5,6.2,-5.8,-4.8
Cn1cccc1C(C#N)c1cccc(F)c1C#N (stereo unspecified),3.5,-6.6,34.1,55.1*,-10.6
Cc1ccc(CNC(=O)c2cc(-c3cc(C)cc(C)c3O)n[nH]2)cc1,-3.8,-1.0,2.5,8.1,34.5
COc1ccc(-c2cc(C3CCN(Cc4ccc([N+](=O)[O-])cc4)CC3)[nH]n2)cc1,-8.0,-3.3,-32.2,9.5,33.0
CC(NC(=O)c1c(N)[nH]c(C(=O)c2ccccc2)c1-c1ccccc1Br)c1cccc2ccccc12 (stereo unspecified),-2.7,nt,nt,nt,14.4
c1ccc2nc(NN=C3CCCCC3)ccc2c1,35.4*,nt,nt,77.6*,11.3
O=C(Oc1ccc(C(=S)N2CCOCC2)cc1Br)c1cc(Cl)ccc1Cl,8.4,-4.5,1.8,37.5,53.5*
